Data set [1] deals with Human betaherpesvirus 5. Put plainly: Antiviral activity against Human cytomegalovirus harboring ANCHOR infected in MRC5 cells assessed as reduction in viral infection at measured after 6 days by microscopic analysis relative to control. It is filed as functional, cell-based. The settings on record: time 6.0 day. The method in brief:
(§1)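 MRC-5 primary fibroblasts in phenol red-free DMEM with 10% FBS were seeded 8k/well. At 24 h they were treated with compound, infected with hCMV ANCHOR at MOI 1, and fixed 6 days post infection. High-content imaging gave infection rate (fluorescent/total cells) and replication (integrated ANCHOR spot intensity) over ≥1000 cells/well, normalized to DMSO; mean of three wells ± SD.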

Data set [2] deals with Human betaherpesvirus 5. Put plainly: Antiviral activity against Human cytomegalovirus infected in MRC5 cells assessed as reduction in viral plaque at 1.25 uM measured after 6 days by microscopic analysis. The data set is classed as functional, cell-based. The settings on record: time 6.0 day. Summed up: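 MRC-5 fibroblasts seeded at 8k cells/well and infected 24 h later with fluorescent hCMV ANCHOR strain at MOI 1, with compound added at increasing concentrations. Cultured 6 days, fixed with formalin, nuclei stained with Hoechst, and imaged by high-content microscopy. Fluorescent plaques and replication centres were scored against DMSO-treated cells.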

Data set [3] deals with Human betaherpesvirus 5. Put plainly: Antiviral activity against Human cytomegalovirus infected in MRC5 cells assessed as reduction in viral plaque at 2.5 uM measured after 6 days by microscopic analysis relative to control. The following applies: time 6 day. Also noted: scale not given: the % may be the effect or the level left. The data set is classed as functional. The method in brief: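 Compound-treated MRC-5 fibroblasts were infected with hCMV ANCHOR at MOI 1, fixed 6 days post infection and imaged by fluorescence microscopy. Fluorescent viral plaques and replication centres were compared against vehicle (DMSO)-treated wells.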

Data set [4] relates to Human betaherpesvirus 5. Put plainly: Antiviral activity against Human cytomegalovirus infected in ARPE-19 cells measured after 10 days by fluorescence based microscopic analysis. It is filed as functional, cell-based. The settings on record: Human betaherpesvirus 5, ARPE-19, 240 h; read-out: IC50. The method in brief: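 Cells were ARPE-19 in phenol red-free DMEM with 10% FBS, seeded 8k/well. At 24 h they received a range of compound concentrations and hCMV ANCHOR at MOI 10, then were fixed 10 days post infection. Imaging scored infection rate (fluorescent/total cells) and ANCHOR spot intensity over ≥1000 cells/well, normalized to DMSO and used to derive IC50; mean of three wells ± SD.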

A short description of data set [5]: Cytotoxicity against human MRC5 cells assessed as reduction in nuclei count measured after 6 days for Hoechst 33342 staining based microscopic analysis. It is filed as cell-based. The settings on record: time 6 day. The method in brief:
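MRC-5 fibroblasts seeded at 8k/well in complete DMEM with 10% FBS and treated 24 h later with increasing compound concentrations. Incubated 6 days at 37 °C, 5% CO2. Formalin-fixed, Hoechst 33342 (1 μg mL–1) stained, and nuclei counted by high-content imaging. Counts normalized to DMSO wells. CC50 is the concentration halving the nuclei count. Mean of two wells ± SD.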

Data set [6] relates to Human betaherpesvirus 5. Put plainly: Antiviral activity against Human cytomegalovirus harboring ANCHOR infected in ARPE-19 cells assessed as reduction in viral infection measured after 10 days by microscopic analysis relative to control. The following applies: time 10.0 day.
The subject of data set [7] is Human betaherpesvirus 5. Put plainly: Antiviral activity against Human cytomegalovirus infected in MRC5 cells measured after 6 days by fluorescence based microscopic analysis. The data set is classed as functional, cell-based. The following applies: Human betaherpesvirus 5, MRC5, 144 h; read-out: IC50. Summed up: as §1
A short description of data set [8]: Cytotoxicity against human ARPE-19 cells assessed as reduction in nuclei count measured after 10 days for Hoechst 33342 staining based microscopic analysis. The settings on record: time 10 day. The data set is classed as cell-based. The method in brief: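 ARPE-19 epithelial cells seeded at 8k/well in complete DMEM with 10% FBS and treated with increasing compound concentrations 24 h later. Incubated 10 days at 37 °C. Formalin-fixed, stained with Hoechst 33342 (1 μg mL–1), and nuclei counted by high-content imaging. Counts normalized to DMSO wells. CC50 is the concentration reducing nuclei count by 50%. Mean of two wells ± SD.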

A short description of data set [9]: Selectivity index, ratio of CC50 for human MRC5 cells assessed as reduction in nuclei count measured after 6 days for Hoechst 33342 staining based microscopic analysis to EC50 Human cytomegalovirus infected in MRC5 cells measured after 6 days by microscopic analysis. The data set is classed as toxicity, cell-based. The settings on record: time 6 day, read-out: Ratio CC50/EC50. Summed up: (§2)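 CC50 comes from Hoechst nuclei counts after compound treatment, normalized to DMSO. IC50 comes from hCMV ANCHOR infection at MOI 1 in MRC-5 (read 6 dpi) or MOI 10 in ARPE-19 (read 10 dpi). Infection rate is fluorescent cells over total cells, from at least 1000 cells per well, in triplicate wells. SI is CC50 divided by IC50.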

A short description of data set [10]: Selectivity index, ratio of CC50 for human ARPE-19 cells assessed as reduction in nuclei count measured after […] 33342 staining based microscopic analysis to EC50 Human cytomegalovirus infected in ARPE-19 cells measured after 10 days by microscopic analysis. The following applies: read-out: Ratio CC50/EC50. It is filed as toxicity, cell-based. The method in brief:
as §2

Data set [11] relates to Human betaherpesvirus 5. Put plainly: Antiviral activity against Human cytomegalovirus harboring ANCHOR infected in ARPE-19 cells assessed as reduction in viral infection at 0.75 uM measured after 6 days by microscopic analysis relative to control. The data set is classed as functional. The settings on record: time 6 day. Summed up:
(§3)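 ARPE-19 epithelial cells grown in phenol red-free DMEM with 10% FBS, seeded 8k/well. After 24 h they were treated with compound and infected with hCMV ANCHOR (fluorescently labelled viral DNA) at MOI 10, then fixed 6 days post infection. High-content imaging scored infection rate (fluorescent/total cells) and replication (integrated ANCHOR spot intensity) over ≥1000 cells/well, normalized to DMSO; mean of three wells ± SD.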

The subject of data set [12] is Human betaherpesvirus 5. Put plainly: Antiviral activity against Human cytomegalovirus harboring ANCHOR infected in MRC5 cells assessed as reduction in viral replication at 0.75 uM measured after 6 days by microscopic analysis relative to control. The data set is classed as functional. Also noted: scale not given: the % may be the effect or the level left. The settings on record: time 6 day. The method in brief:
as §1

The subject of data set [13] is Human betaherpesvirus 5. Put plainly: Antiviral activity against Human cytomegalovirus harboring ANCHOR infected in ARPE-19 cells assessed as reduction in viral replication at 0.75 uM measured after 6 days by microscopic analysis relative to control. The data set is classed as functional. The settings on record: time 6 day. The method in brief:
as §3

For data set [14], the system named is Human betaherpesvirus 5. Put plainly: Antiviral activity against Human cytomegalovirus harboring ANCHOR infected in MRC5 cells assessed as reduction in virus-induced cytopathic effect. The data set is classed as functional, cell-based.
Data set [15] relates to Human betaherpesvirus 5. Put plainly: Antiviral activity against Human cytomegalovirus harboring ANCHOR infected in MRC5 cells assessed as reduction in viral infection at 0.75 uM measured after 6 days by microscopic analysis relative to control. It is filed as functional. Also noted: scale not given: the % may be the effect or the level left. The settings on record: time 6 day. Summed up: as §1

The source made the active and inactive calls. The calls are words filed in the database; no cut-off is given here.

The term IC50 denotes the concentration that gives 50% inhibition. In general, CC50 refers to the concentration giving 50% cytotoxicity. On to `O=[N+]([O-])c1cccc(-c2c3nc(c4ccc([nH]4)c(-c4cccc([N+](=O)[O-])c4F)c4ccc([nH]4)c(-c4cccc([N+](=O)[O-])c4F)c4ccc2[nH]4)C=C3)c1F`, for which the Activity entry in the data set with Human betaherpesvirus 5 [1] was “Dose-dependent effect”; in the data set with Human betaherpesvirus 5 [3] it was 100%; in the data set with Human betaherpesvirus 5 [6] it was “Dose-dependent effect”. In addition, the result in the data set with Human betaherpesvirus 5 [2] was Active. For the same compound, the IC50 in the data set on Human betaherpesvirus 5 [4] worked out at 600 nM; with Human betaherpesvirus 5 [7], 1800 nM. The CC50 at 144 h in [5] was more than 50000 nM. The CC50 at 240 h in [8] is more than 50000 nM. Moreover, the selectivity ratio at 144 h in data set [9] is more than 27. In addition, the selectivity ratio in data set [10] is more than 82.

For the compound `O=[N+]([O-])c1ccc(F)c(-c2c3nc(c4ccc([nH]4)c(-c4cc([N+](=O)[O-])ccc4F)c4ccc([nH]4)c(-c4cc([N+](=O)[O-])ccc4F)c4ccc2[nH]4)C=C3)c1`, the entries for the “fold change (FC)” value with Human betaherpesvirus 5 [11] and in the data set with Human betaherpesvirus 5 [13] were 10 and 5, respectively. Also, the results for the Activity with Human betaherpesvirus 5 [12] and with Human betaherpesvirus 5 [15] were 80% and 60%, respectively. In addition, the IC50 is 1300 nM in the data set on Human betaherpesvirus 5 [4] and 1500 nM in the data set with Human betaherpesvirus 5 [7]. Further, the CC50 at 144 h in data set [5] worked out at 3700 nM. Further, the result with Human betaherpesvirus 5 [14] was Active. For the same compound, the CC50 at 240 h in [8] was 50000 nM. The selectivity ratio at 144 h in [9] was determined as 2.4. Besides, in data set [10], the selectivity ratio worked out at 39.

For the origin of these results see ChEMBL document CHEMBL4699411, “A3- and A2B-nitrocorroles: synthesis and antiviral activity evaluation against human cytomegalovirus infection” (RSC Med Chem, 2020).
